Assay results taken from ChEMBL document CHEMBL5137045, “Discovery of 2-(furan-2-ylmethylene)hydrazine-1-carbothioamide derivatives as novel inhibitors of SARS-CoV-2 main protease” (Eur J Med Chem, 2022).

Molecular target: Replicase polyprotein 1ab (Severe acute respiratory syndrome coronavirus 2) (UniProt P0DTD1)
Test: Inhibition of SARS CoV-2 main protease at 50 uM using DABCYL-KTSAVLQSGFRKM-E(EDANS)-NH2 as substrate preincubated for 30 mins followed by substrate addition and measured after 20 mins relative to control
Details: time 50.0 min
Outline: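 FRET protease assay in 40 mM PBS, 100 mM NaCl, 1 mM EDTA, 0.1% Triton, pH 7.3. M^pro (0.5 μM) was preincubated with inhibitor 30 min at room temperature, then 20 μM substrate was added. Cleavage fluorescence (ex 360/em 460 nm) was read for 20 min. This covers preliminary screening and IC50; IC50 from Hill1 fit.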

SMILES | inhibition [%]
O=C1NN(c2ccc(F)cc2)C(=O)/C1=C\c1ccc(-c2cccc(C(=O)O)c2)o1 | 33.8
Cc1c(NC(=S)NC(=O)c2ccncc2)c(=O)n(-c2ccccc2)n1C | < 20
Nc1nnnn1CC(=O)N/N=C/c1ccc(-c2ccccc2C(=O)O)o1 | 34.5
CNC(=S)N/N=C/c1ccc(-c2ccc(C(=O)O)cc2)o1 | 39.5
Cc1c(NC(=S)NC(=O)CC(C)C)c(=O)n(-c2ccccc2)n1C | < 20
O=C(O)c1cc(N/N=C/c2ccc(-c3ccc(Cl)c(C(=O)O)c3)o2)ccc1Cl | 28.2
Cc1cccc(C)c1OCC(=O)N/N=C/c1ccc([N+](=O)[O-])o1 | < 20
O=C(COCc1ccccc1Cl)N/N=C/c1ccc(-c2ccc([N+](=O)[O-])cc2)o1 | 23.3
CCNC(S)=Nc1c(C)n(C)n(-c2ccccc2)c1=O | < 20
CC1=CC2=NC(=O)/C(=C\c3ccc(-c4cccc(C(=O)O)c4)o3)C(=N)N2O1 | < 20
O=[N+]([O-])c1ccc(-c2ccc(/C=N/c3cccc(-c4nc5ccccc5o4)c3)o2)cc1 | 21.3
CC1=NN(c2ccc(C)c(Cl)c2)C(=O)/C1=C\c1ccc(-c2ccc(C(=O)O)cc2)o1 | < 20
Cc1c(NC(=S)N/N=C/c2ccc(-c3ccc(Br)cc3)o2)c(=O)n(-c2ccccc2)n1C | 27.7
Cc1cc(-c2ccc(/C=N/NC(=O)C(NC(=O)Cc3ccco3)C(C)C)o2)cc([N+](=O)[O-])c1C (stereo unspecified) | 62.8
COc1cc([N+](=O)[O-])ccc1-c1ccc(/C=N/NC(=O)Cn2c3ccccc3c(=O)c3ccccc32)o1 | 26
Cc1c(/N=C/c2ccc(-c3cccc([N+](=O)[O-])c3)o2)c(=O)n(-c2ccccc2)n1C | < 20
Cc1cc(-c2ccc(/C=N/NC(=O)Cn3c(-c4nonc4N)nc4ccccc43)o2)ccc1[N+](=O)[O-] | 42.9
Cc1c(NC(N)=S)c(=O)n(-c2ccccc2)n1C | < 20
Nc1nonc1-c1nc2ccccc2n1CC(=O)N/N=C/c1ccc(-c2ccccc2C(=O)O)o1 | 41.7
O=C(Cn1c2ccccc2c(=O)c2ccccc21)N/N=C/c1ccc(-c2cc([N+](=O)[O-])ccc2Cl)o1 | < 20
C=C(C)CNC(=S)Nc1c(C)n(C)n(-c2ccccc2)c1=O | < 20
O=C(O)c1cccc(-c2ccc(/C=N/NC(=S)Nc3ccc(Cl)cc3)o2)c1 | 43.8
O=C(O)c1cccc(-c2ccc(/C=c3/sc4nc5ccccc5n4c3=O)o2)c1 | < 20

SMILES | inhibition [%]
Nc1nonc1-c1nc2ccccc2n1CC(=O)N/N=C/c1ccc(-c2cccc(C(F)(F)F)c2)o1 | 25.5
O=C(O)c1ccc(-c2ccc(/C=N/NC(=S)Nc3ccc(Cl)cc3)o2)cc1 | 27.5
O=C(Cn1c2ccccc2c(=O)c2ccccc21)N/N=C/c1ccc(-c2ccccc2)o1 | 21.3
COCc1cc(C)nc(OCC(=O)N/N=C/c2ccc(-c3cccc(C(=O)O)c3)o2)c1C#N | 37.3
O=C(CNc1ccc2ccccc2c1)N/N=C/c1ccc(-c2ccc([N+](=O)[O-])cc2)o1 | 23
NC(=O)N/N=C/c1ccc(-c2ccc([N+](=O)[O-])cc2)o1 | < 20
O=C(O)c1cc(-c2ccc(/C=C3\NC(=O)N(Cc4ccccc4F)C3=O)o2)ccc1Cl | 53.4
O=C(O)c1cc(-c2ccc(/C=N/Nc3nc(Nc4ccccc4)nc(Nc4ccccc4)n3)o2)ccc1O | 34.6
CCOC(=O)c1ccc(-c2ccc(/C=N/NC(=O)Cn3c4ccccc4c(=O)c4ccccc43)o2)cc1 | < 20
O=C(Cn1c2ccccc2c(=O)c2ccccc21)N/N=C/c1ccc(-c2cccc([N+](=O)[O-])c2)o1 | 26.8
N=C1S/C(=C/c2ccc(-c3cccc(C(=O)O)c3)o2)C(=O)N1c1nonc1N | 30.3
Nc1nonc1-c1cc2ccccc2n1CC(=O)N/N=C/c1ccc(-c2cccc(C(=O)O)c2)o1 | < 20
CCOC(=O)N/N=C/c1ccc(-c2cccc(C(=O)O)c2)o1 | 29.4
Cc1c(NC(=S)NCc2ccco2)c(=O)n(-c2ccccc2)n1C | < 20
Cc1ccc(-c2ccc(/C=N/NC(=O)Cn3c4ccccc4c(=O)c4ccccc43)o2)cc1[N+](=O)[O-] | 55.4
COc1ccccc1OCC(=O)N/N=C/c1ccc(-c2cccc([N+](=O)[O-])c2)o1 | 24.2
Cc1ccc([N+](=O)[O-])cc1-c1ccc(/C=N/NC(=O)Cn2c3ccccc3c(=O)c3ccccc32)o1 | 22.5
Cc1cccc(NC(=O)CN2C(=O)N/C(=C\c3ccc(-c4cccc(C(=O)O)c4)o3)C2=O)c1 | 24.2
O=C(N/N=C/c1ccc([N+](=O)[O-])o1)c1c[nH]c2ccccc12 | < 20
O=C(N/N=C/c1ccc(-c2ccc([N+](=O)[O-])cc2)o1)/C(=C\c1ccccc1O)NC(=O)c1ccccc1 | 38.3
O=C(O)c1cccc(-c2ccc(/C=N/NC(=S)Nc3cccc(C(F)(F)F)c3)o2)c1 | 43
NC(=S)N/N=C/c1ccc(-c2ccc(Cl)c(Cl)c2)o1 | 49.8
O=C(O)c1ccc(-c2ccc(/C=N/NC(=S)NC3CCCCC3)o2)cc1 | 37.3

SMILES | inhibition [%]
O=C1NC(=S)N/C1=C/c1ccc(-c2ccccc2C(=O)O)o1 | < 20
Cc1c(C(=O)N/N=C/c2ccc(-c3ccc(Cl)c(C(=O)O)c3)o2)sc(N)c1C#N | 35.8
Cc1c(NC(=S)NC(=O)c2ccccc2)c(=O)n(-c2ccccc2)n1C | < 20
O=C(O)c1cccc(-c2ccc(/C=N/n3cnc4sc5c(c4c3=O)CCCC5)o2)c1 | 30
Cc1cccc(C(=O)NC(=S)Nc2c(C)n(C)n(-c3ccccc3)c2=O)c1 | < 20
COc1c(C(=O)O)cccc1-c1ccc(/C=N/NC(N)=S)o1 | 79.8
CSC1=NSC2=NC(=O)/C(=C\c3ccc(-c4cccc(C(=O)O)c4)o3)C(=N)N12 | < 20
Cc1c(NC(=S)NC(=O)c2ccc(Cl)cc2)c(=O)n(-c2ccccc2)n1C | < 20
O=C(O)c1cccc(-c2ccc(/C=N/Nc3nc(N4CCCC4)nc(N4CCCC4)n3)o2)c1 | < 20
Cc1c(NC(=S)NC(=O)COc2ccccc2)c(=O)n(-c2ccccc2)n1C | < 20
O=C(Cn1c2ccccc2c(=O)c2ccccc21)N/N=C/c1ccc(-c2ccc([N+](=O)[O-])cc2)o1 | 30
O=C(O)c1cc(-c2ccc(/C=N/Nc3nc4nonc4nc3Nc3ccc(Br)cc3)o2)ccc1O | 45.9
Cc1cc(C(=O)O)ccc1-c1ccc(/C=N/NC(=S)NCc2ccccc2)o1 | 55.9
O=c1sn(-c2cccc3ccccc23)c(=O)n1Cc1ccccc1 | 98.6
Cc1c(NC(=S)NCCCN(C)C)c(=O)n(-c2ccccc2)n1C | < 20
C/C(=N\NC(=S)Nc1c(C)n(C)n(-c2ccccc2)c1=O)c1cccc([N+](=O)[O-])c1 | < 20
Cc1c(NC(=S)NC(=O)c2cncc(Br)c2)c(=O)n(-c2ccccc2)n1C | < 20
Cc1c(-c2ccc(/C=N/NC(=O)Cn3c(-c4nonc4N)nc4ccccc43)o2)ccc([N+](=O)[O-])c1C | < 20
O=C(O)c1ccc(-c2ccc(/C=N/NC(=S)Nc3cccc(C(F)(F)F)c3)o2)cc1 | 38.6
CNC(=S)N/N=C/c1ccc(-c2cccc(C(=O)O)c2)o1 | 22.2
NC(=S)N/N=C/c1ccc(-c2ccc3ccccc3c2)o1 | 54.1
COCc1c(Br)c(C)nc(OCC(=O)N/N=C/c2ccc(-c3ccc(Cl)c(C(=O)O)c3)o2)c1C#N | 38.3
COCc1c(Br)c(C)nc(OCC(=O)N/N=C/c2ccc(-c3cccc(C(=O)O)c3)o2)c1C#N | 32.9

SMILES | inhibition [%]
Cc1c(NC(=S)N(C)CCC#N)c(=O)n(-c2ccccc2)n1C | < 20
COc1cccc(C(=O)NCC(=O)N/N=C/c2ccc([N+](=O)[O-])o2)c1 | < 20
Cc1c(NC(=S)N/N=C/c2ccccc2[N+](=O)[O-])c(=O)n(-c2ccccc2)n1C | < 20
Nc1nonc1C(=O)N/N=C/c1ccc(-c2cccc([N+](=O)[O-])c2)o1 | 31.2
Nc1nonc1-c1nc2ccccc2n1CC(=O)N/N=C/c1ccc(-c2ccc([N+](=O)[O-])cc2)o1 | 30.1
N#C/C(=C\c1ccc(-c2cccc(C(=O)O)c2)o1)c1nc2ccccc2[nH]1 | < 20
Cc1ccc(C(=O)NC(=S)Nc2c(C)n(C)n(-c3ccccc3)c2=O)cc1 | < 20
COc1ccc(/N=C2/S/C(=C\c3ccc(-c4ccc(Cl)c(C(=O)O)c4)o3)C(=O)N2C)cc1 | 27.1
Cc1c(N=C(S)Nc2ccccc2)c(=O)n(-c2ccccc2)n1C | < 20
O=C(N/N=C/c1ccc([N+](=O)[O-])o1)c1ccc(O)cc1O | < 20
O=C(O)c1cccc(-c2ccc(/C=N/NC(=O)C3COc4ccccc4O3)o2)c1 (stereo unspecified) | 33.7
Cc1ccc(OCC(=O)N/N=C/c2ccc(-c3cc([N+](=O)[O-])ccc3Cl)o2)c(C)c1 | < 20
C=CCNC(=S)N/N=C/c1ccc(-c2ccccc2[N+](=O)[O-])o1 | 28.4
Cc1c(NC(=S)NC(=O)c2cccc(Br)c2)c(=O)n(-c2ccccc2)n1C | < 20
Cc1c(NC(=S)NC(=O)c2ccc(F)cc2)c(=O)n(-c2ccccc2)n1C | < 20
N#Cc1c(/N=C/c2ccc(-c3ccc(Cl)c(C(=O)O)c3)o2)sc2c1CCCC2 | < 20
CC1=NN(c2cccc(C(=O)O)c2)C(=O)/C1=C\c1ccc(-c2cccc(C(=O)O)c2)o1 | 28.5
Cc1cc(-c2ccc(/C=N/NC(=O)Nc3ccccc3)o2)c(C)c([N+](=O)[O-])c1 | < 20
O=C(Cn1c2ccccc2c(=O)c2ccccc21)N/N=C/c1ccc(-c2ccc(O)c(C(=O)O)c2)o1 | 54.5
O=[N+]([O-])c1cccc(-c2ccc(/C=N/NC(=S)Nc3ccccc3)o2)c1 | < 20
Cc1c(NC(=S)N/N=C/C(Cl)=C/c2ccc([N+](=O)[O-])cc2)c(=O)n(-c2ccccc2)n1C | 21.2
NC(=S)N/N=C/c1ccc(-c2ccc(C(=O)O)cc2)cc1 | 64
